Experimental data reported in ChEMBL document CHEMBL1149534, “3-Arylamino-2H-1,2,4-benzothiadiazin-5-ol 1,1-dioxides as novel and selective CXCR2 antagonists” (Bioorg Med Chem Lett, 2007).
Values after ≈ are worked out from the molar mass of the structure shown. Blank lines part the entries; values can stand above or below the compound they belong to.

How the values were obtained:
[1] = target: T1, C-X-C chemokine receptor type 2 (Homo sapiens, UniProt P25025); assay: Displacement of human recombinant [125I]IL8 from CXCR2 receptor expressed in CHO cells; assay type: cell-based
T1 sequence (P25025 whole entry): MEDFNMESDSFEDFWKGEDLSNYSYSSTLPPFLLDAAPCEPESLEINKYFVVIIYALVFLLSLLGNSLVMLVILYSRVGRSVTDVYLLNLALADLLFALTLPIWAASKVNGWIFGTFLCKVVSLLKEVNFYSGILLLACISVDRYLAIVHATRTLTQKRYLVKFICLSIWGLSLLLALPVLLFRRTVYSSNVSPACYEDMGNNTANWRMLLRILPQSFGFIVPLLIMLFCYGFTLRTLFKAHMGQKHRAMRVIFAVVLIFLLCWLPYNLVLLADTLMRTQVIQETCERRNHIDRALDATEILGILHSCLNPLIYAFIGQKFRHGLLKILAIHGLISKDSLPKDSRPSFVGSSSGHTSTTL
How it was run: (§1)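 Membranes from CHO cells expressing CXCR1 or CXCR2, with ~0.25 nM human recombinant [125I]-IL-8 as radioligand, run in 96-well format. Values are the mean of three individual experiments.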

[2] = target: T2, C-X-C chemokine receptor type 1 (Homo sapiens, UniProt P25024); assay: Displacement of human recombinant [125I]IL8 from CXCR1 receptor expressed in CHO cells; assay type: cell-based; how it was run: as §1
T2 sequence (P25024 whole entry): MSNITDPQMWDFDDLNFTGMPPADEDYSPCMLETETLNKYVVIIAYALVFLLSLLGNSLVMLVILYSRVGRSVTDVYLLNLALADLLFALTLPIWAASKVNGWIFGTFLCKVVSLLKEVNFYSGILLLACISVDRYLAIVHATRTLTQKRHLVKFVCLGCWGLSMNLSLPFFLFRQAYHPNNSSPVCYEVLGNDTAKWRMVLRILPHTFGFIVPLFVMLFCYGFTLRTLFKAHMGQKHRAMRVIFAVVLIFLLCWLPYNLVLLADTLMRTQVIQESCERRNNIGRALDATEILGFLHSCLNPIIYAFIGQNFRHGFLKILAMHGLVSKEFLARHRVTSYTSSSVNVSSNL

[3] = target: Interleukin-8 receptors, CXCR1/CXCR2 (Homo sapiens) (UniProt P25025+P25024); assay: Ratio of IC50 for CXCR2 receptor to IC50 CXCR1 receptor; assay type: protein assay
How it was run: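 Selectivity ratio from radioligand-binding IC50s at CXCR2 and CXCR1, using CHO-cell membranes expressing each receptor. Binding results are the mean of three individual experiments.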

[4] = target: T1, C-X-C chemokine receptor type 2; assay: Antagonist activity at CXCR2 receptor expressed in CHOK1 cells assessed as human IL8-induced calcium mobilization by FLIPR; assay type: functional, cell-based, CHO-K1
How it was run: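 Cells grown 24 h, loaded with Fluo-4 AM calcium dye, then exposed to compound at […] for 10 min at 37 °C. Ca2+ mobilization read on FLIPR as percent of maximal IL-8 response. IC50 taken as concentration giving 50% inhibition of the maximal IL-8 response.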

[5] = Solubility in phosphate buffer at pH 7.4; assay type: physicochemical
How it was run: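 Aqueous solubility measured in 0.05 M phosphate buffer, pH 7.4, containing 2% DMSO. High-throughput HPLC-based read-out.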

[6] = target: 5-hydroxytryptamine receptor 7 (Homo sapiens, UniProt P34969); assay: Inhibition of 5HT7 receptor
5-hydroxytryptamine receptor 7, sequence (P34969 whole entry): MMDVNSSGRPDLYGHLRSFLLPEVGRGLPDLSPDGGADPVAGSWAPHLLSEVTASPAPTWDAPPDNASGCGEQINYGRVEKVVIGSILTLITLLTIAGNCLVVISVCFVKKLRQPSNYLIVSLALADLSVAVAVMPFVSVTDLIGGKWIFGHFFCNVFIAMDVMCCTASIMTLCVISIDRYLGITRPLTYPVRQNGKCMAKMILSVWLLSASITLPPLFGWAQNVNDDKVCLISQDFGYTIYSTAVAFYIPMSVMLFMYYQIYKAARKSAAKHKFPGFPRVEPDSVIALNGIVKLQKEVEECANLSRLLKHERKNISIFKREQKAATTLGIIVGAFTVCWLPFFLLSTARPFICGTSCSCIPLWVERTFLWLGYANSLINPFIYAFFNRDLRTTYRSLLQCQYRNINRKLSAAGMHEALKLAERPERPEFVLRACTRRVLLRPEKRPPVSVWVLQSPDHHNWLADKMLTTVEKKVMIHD

[7] = target: T3, Adrenergic receptor alpha-1 (Homo sapiens, UniProt P35348+P25100+P35368); assay: Inhibition of adrenergic A1 receptor; assay type: protein assay
D(2) dopamine receptor = D(2) dopamine receptor (Homo sapiens, UniProt P14416); assay: Inhibition of dopamine D2 receptor
[8] = target: Mitogen-activated protein kinase 14 (Homo sapiens, UniProt Q16539); assay: Inhibition of P38alpha
Mitogen-activated protein kinase 14, sequence (Q16539 whole entry): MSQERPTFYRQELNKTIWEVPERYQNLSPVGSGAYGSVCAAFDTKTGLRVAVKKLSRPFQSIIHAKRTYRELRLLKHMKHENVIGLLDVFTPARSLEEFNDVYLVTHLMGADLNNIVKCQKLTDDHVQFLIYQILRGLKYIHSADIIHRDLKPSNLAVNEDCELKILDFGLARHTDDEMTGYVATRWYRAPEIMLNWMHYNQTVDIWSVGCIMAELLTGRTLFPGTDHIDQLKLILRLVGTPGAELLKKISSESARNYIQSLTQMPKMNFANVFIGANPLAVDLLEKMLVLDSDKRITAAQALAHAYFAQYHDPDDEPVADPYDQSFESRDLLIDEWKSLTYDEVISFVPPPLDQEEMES

[9] = target: 5-hydroxytryptamine receptor 1B (Homo sapiens, UniProt P28222); assay: Inhibition of 5HT1B receptor
5-hydroxytryptamine receptor 1B, sequence (P28222 whole entry): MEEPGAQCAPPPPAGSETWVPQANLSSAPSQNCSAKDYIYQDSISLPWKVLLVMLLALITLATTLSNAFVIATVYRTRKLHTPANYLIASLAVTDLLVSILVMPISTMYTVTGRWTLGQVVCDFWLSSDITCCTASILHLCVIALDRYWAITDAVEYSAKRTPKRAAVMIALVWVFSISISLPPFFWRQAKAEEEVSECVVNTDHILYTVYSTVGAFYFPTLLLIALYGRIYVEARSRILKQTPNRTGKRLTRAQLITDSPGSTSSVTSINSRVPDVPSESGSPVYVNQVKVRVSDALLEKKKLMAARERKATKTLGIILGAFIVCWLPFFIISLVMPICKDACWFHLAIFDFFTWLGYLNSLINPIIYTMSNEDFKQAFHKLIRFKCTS

[10] = target: 5-hydroxytryptamine receptor 1A (Homo sapiens, UniProt P08908); assay: Inhibition of 5HT1A receptor
[11] = target: 5-hydroxytryptamine receptor 2C (Homo sapiens, UniProt P28335); assay: Inhibition of 5HT2C receptor
[12] = target: 5-hydroxytryptamine receptor 4 (Homo sapiens, UniProt Q13639); assay: Inhibition of 5HT4A receptor
Adenosine receptor A2a = Adenosine receptor A2a (Homo sapiens, UniProt P29274); assay: Inhibition of adenosine A2a receptor
Adenosine receptor A2a, sequence (P29274 whole entry): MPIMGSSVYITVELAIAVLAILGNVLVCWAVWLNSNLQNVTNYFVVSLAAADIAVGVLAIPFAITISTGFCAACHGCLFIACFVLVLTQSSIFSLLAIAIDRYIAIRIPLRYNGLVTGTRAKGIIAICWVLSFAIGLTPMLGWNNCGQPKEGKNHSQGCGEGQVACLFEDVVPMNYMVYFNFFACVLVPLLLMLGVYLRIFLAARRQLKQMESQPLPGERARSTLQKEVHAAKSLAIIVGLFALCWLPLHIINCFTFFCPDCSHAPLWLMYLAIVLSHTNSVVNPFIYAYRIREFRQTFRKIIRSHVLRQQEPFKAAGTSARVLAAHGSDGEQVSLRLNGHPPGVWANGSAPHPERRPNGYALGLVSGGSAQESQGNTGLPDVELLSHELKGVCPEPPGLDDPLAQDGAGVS

[13] = target: Beta-1 adrenergic receptor (Homo sapiens, UniProt P08588); assay: Inhibition of adrenergic beta-1 receptor
Beta-1 adrenergic receptor, sequence (P08588 whole entry): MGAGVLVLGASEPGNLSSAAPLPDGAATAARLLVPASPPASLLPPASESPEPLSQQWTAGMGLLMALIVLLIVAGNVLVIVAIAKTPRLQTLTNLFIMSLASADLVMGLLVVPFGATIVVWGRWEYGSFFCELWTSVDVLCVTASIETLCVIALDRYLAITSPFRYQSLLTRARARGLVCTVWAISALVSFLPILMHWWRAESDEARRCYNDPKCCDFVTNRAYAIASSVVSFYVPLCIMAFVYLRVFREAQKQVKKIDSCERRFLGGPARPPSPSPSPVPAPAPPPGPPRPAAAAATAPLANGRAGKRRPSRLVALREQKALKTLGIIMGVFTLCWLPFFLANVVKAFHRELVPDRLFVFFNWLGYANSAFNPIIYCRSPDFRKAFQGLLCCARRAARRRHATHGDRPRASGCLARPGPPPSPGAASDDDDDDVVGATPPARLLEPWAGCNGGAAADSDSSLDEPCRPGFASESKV

[14] = target: Beta-2 adrenergic receptor (Homo sapiens, UniProt P07550); assay: Inhibition of adrenergic beta2 receptor
[15] = target: T3, Adrenergic receptor alpha-1; assay: Inhibition of adrenergic alpha-1A receptor; assay type: protein assay
[16] = target: 5-hydroxytryptamine receptor 6 (Homo sapiens, UniProt P50406); assay: Inhibition of 5HT6 receptor
5-hydroxytryptamine receptor 6, sequence (P50406 whole entry): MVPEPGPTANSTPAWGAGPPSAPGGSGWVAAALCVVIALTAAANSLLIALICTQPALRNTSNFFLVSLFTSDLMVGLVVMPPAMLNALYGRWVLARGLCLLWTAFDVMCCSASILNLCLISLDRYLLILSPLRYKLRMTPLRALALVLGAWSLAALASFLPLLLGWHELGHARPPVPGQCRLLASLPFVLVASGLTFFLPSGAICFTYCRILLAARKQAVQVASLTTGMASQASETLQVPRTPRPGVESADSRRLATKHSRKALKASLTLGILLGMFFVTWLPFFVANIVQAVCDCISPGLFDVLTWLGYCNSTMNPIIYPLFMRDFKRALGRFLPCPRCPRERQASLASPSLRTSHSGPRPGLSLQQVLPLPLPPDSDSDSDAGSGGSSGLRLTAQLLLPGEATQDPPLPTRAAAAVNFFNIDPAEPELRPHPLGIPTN

Histamine H1 receptor = Histamine H1 receptor (Homo sapiens, UniProt P35367); assay: Inhibition of histamine H1 receptor
P2Y purinoceptor 1 = P2Y purinoceptor 1 (Homo sapiens, UniProt P47900); assay: Inhibition of P2Y1 receptor
P2Y purinoceptor 1, sequence (P47900 whole entry): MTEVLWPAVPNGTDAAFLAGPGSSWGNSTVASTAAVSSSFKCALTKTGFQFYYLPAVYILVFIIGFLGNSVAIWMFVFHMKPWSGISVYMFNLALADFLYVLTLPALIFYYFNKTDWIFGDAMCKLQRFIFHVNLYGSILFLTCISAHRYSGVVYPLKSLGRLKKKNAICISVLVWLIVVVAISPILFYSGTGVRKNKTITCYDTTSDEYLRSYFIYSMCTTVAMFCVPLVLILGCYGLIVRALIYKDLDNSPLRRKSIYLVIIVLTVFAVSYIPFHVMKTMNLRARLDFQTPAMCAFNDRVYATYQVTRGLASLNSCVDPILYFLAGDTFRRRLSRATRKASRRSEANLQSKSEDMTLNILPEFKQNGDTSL

D(3) dopamine receptor = D(3) dopamine receptor (Homo sapiens, UniProt P35462); assay: Inhibition of dopamine D3 receptor
Histamine H3 receptor = Histamine H3 receptor (Homo sapiens, UniProt Q9Y5N1); assay: Inhibition of histamine H3 receptor
Histamine H3 receptor, sequence (Q9Y5N1 whole entry): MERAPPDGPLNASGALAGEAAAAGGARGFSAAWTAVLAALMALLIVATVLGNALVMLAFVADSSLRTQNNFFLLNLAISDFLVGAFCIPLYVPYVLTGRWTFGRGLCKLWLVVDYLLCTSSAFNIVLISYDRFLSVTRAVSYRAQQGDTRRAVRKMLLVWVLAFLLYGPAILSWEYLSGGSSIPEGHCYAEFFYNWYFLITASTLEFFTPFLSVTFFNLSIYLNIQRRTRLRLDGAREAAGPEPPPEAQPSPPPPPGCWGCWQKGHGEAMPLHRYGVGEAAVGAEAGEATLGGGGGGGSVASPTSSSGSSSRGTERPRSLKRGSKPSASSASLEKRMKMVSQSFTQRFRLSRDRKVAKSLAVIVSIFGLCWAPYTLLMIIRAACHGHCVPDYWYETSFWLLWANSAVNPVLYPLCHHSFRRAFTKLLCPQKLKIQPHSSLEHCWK

[17] = target: Plasminogen activator inhibitor 1 (Homo sapiens, UniProt P05121); assay: Inhibition of PAI1
[18] = target: 5-hydroxytryptamine receptor 1D (Homo sapiens, UniProt P28221); assay: Inhibition of 5HT1D receptor
5-hydroxytryptamine receptor 1D, sequence (P28221 whole entry): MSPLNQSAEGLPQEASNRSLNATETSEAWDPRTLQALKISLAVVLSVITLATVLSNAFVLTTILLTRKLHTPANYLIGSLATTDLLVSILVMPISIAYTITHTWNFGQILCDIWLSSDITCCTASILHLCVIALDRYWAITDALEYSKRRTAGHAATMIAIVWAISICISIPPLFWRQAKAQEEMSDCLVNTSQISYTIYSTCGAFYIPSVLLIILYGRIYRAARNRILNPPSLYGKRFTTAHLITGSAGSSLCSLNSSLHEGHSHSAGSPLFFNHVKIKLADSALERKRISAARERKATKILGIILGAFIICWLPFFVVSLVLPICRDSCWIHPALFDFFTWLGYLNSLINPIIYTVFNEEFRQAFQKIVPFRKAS

Cytochrome P450 2C9 = Cytochrome P450 2C9 (Homo sapiens, UniProt P11712); assay: Inhibition of human CYP2C9
Cytochrome P450 2C9, sequence (P11712 whole entry): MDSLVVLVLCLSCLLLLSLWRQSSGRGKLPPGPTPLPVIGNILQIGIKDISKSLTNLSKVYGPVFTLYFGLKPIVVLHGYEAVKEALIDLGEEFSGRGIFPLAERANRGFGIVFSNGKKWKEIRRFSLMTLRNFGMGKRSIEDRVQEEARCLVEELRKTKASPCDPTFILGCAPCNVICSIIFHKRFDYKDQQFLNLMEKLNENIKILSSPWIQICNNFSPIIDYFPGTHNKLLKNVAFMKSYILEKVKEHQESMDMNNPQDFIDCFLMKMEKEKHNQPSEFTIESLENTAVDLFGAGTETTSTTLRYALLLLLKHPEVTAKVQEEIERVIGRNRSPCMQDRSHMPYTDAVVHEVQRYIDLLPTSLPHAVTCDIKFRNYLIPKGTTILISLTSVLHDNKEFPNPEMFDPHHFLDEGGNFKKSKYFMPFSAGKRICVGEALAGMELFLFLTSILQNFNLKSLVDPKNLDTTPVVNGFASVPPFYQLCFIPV

[19] = Volume of distribution at steady state in rat at 1.6 mg/kg, iv and 3.2 mg/kg, po; assay type: ADME, organism-based; settings: in vivo, read-out: Vdss
[20] = Bioavailability in rat at 3.2 mg/kg, po; assay type: ADME, organism-based; settings: in vivo
[21] = Clearance in rat at 1.6 mg/kg, iv and […] mg/kg, po; assay type: ADME, organism-based; settings: in vivo
Cytochrome P450 2D6 = Cytochrome P450 2D6 (Homo sapiens, UniProt P10635); assay: Inhibition of human CYP2D6; assay type: ADME
Cytochrome P450 2D6, sequence (P10635 whole entry): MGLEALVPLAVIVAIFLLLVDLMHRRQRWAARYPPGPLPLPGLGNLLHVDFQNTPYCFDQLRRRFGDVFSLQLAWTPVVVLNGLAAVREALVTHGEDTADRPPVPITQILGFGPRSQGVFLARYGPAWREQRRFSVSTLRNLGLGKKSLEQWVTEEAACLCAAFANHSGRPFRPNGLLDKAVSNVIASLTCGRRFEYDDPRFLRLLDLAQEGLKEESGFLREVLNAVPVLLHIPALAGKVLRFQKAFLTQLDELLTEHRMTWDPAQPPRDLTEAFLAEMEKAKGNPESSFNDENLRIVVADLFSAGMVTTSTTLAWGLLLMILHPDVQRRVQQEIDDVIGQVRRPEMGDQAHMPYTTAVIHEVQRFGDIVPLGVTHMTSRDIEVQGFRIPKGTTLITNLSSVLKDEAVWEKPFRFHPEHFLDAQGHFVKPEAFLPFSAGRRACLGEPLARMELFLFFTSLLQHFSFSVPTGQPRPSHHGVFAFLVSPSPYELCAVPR

Cytochrome P450 3A4 = Cytochrome P450 3A4 (Homo sapiens, UniProt P08684); assay: Inhibition of human CYP3A4; assay type: ADME
[22] = Half life in rat at 1.6 mg/kg, iv and 3.2 mg/kg, po; assay type: ADME, organism-based; settings: in vivo
Cytochrome P450 1A2 = Cytochrome P450 1A2 (Homo sapiens, UniProt P05177); assay: Inhibition of human CYP1A2; assay type: ADME

Structure (SMILES): O=[N+]([O-])c1cc(O)c2c(c1)S(=O)(=O)N=C(Nc1ccccc1Br)N2
- IC50 [1]: 0.026 µM
- IC50 [2]: 3.2 µM
- Ratio IC50 [3]: < 100
- IC50 [4]: 0.6 µM
- solubility [5]: 233 µM (≈ 96.3 µg/mL)

Structure (SMILES): O=S1(=O)N=C(Nc2ccccc2Br)Nc2c(O)cc(Br)cc21
- IC50 [1]: 0.07 µM

Structure (SMILES): O=S1(=O)NC(Nc2ccccc2C(F)(F)F)=Nc2c(O)cc(Cl)cc21
- IC50 [1]: 0.83 µM

Structure (SMILES): O=S1(=O)N=C(Nc2ccccc2Cl)Nc2c(O)cc(Cl)cc21
- IC50 [1]: 0.092 µM
- IC50 [2]: 24 µM
- Ratio IC50 [3]: < 100
- IC50 [4]: 0.52 µM
- solubility [5]: 68 µM (≈ 24.4 µg/mL)

Structure (SMILES): O=S1(=O)N=C(Nc2ccc(F)cc2Br)Nc2c(O)cc(Cl)cc21
- IC50 [1]: 0.12 µM

Structure (SMILES): O=S1(=O)N=C(Nc2ccccc2F)Nc2c(O)cc(Cl)cc21
- IC50 [1]: 0.74 µM

Structure (SMILES): CC[C@@H](C)NC1=Nc2c(O)cc(Cl)cc2S(=O)(=O)N1
- IC50 [1]: 15 µM

Structure (SMILES): O=S1(=O)NC(NCc2ccccc2)=Nc2c(O)cc(Cl)cc21
- IC50 [1]: 8 µM

Structure (SMILES): O=S1(=O)N=C(Nc2ccccc2Br)Nc2c(O)cc(Cl)cc21
- Ratio IC50 [3]: < 100

Structure (SMILES): O=S1(=O)N=C(Nc2ccccc2N2CCOCC2)Nc2c(O)cc(Cl)cc21
- IC50 [1]: > 30 µM

Structure (SMILES): CC(=O)c1ccccc1NC1=Nc2c(O)cc(Cl)cc2S(=O)(=O)N1
- IC50 [1]: 4.5 µM

Structure (SMILES): O=[N+]([O-])c1cc(O)c2c(c1)S(=O)(=O)N=C(Nc1ccccc1Oc1ccccc1)N2
- IC50 [6]: 25 µM
- IC50 [7]: > 25 µM
- IC50 (D(2) dopamine receptor): > 3.2 µM
- IC50 [8]: 25 µM
- IC50 [9]: > 3.2 µM
- IC50 [1]: 0.054 µM
- IC50 [10]: > 3.2 µM
- IC50 [11]: > 10 µM
- IC50 [12]: > 25 µM
- IC50 (Adenosine receptor A2a): 25 µM
- IC50 [13]: > 25 µM
- IC50 [2]: 7.6 µM
- IC50 [14]: > 25 µM
- IC50 [15]: 1 µM
- Ratio IC50 [3]: < 100
- IC50 [4]: 0.49 µM
- IC50 [16]: > 7.9 µM
- IC50 (Histamine H1 receptor): > 10 µM
- IC50 (P2Y purinoceptor 1): > 25 µM
- IC50 (D(3) dopamine receptor): > 3.2 µM
- IC50 (Histamine H3 receptor): > 3.2 µM
- solubility [5]: 2 µM (≈ 0.853 µg/mL)
- IC50 [17]: 7.9 µM
- IC50 [18]: > 3.2 µM

Structure (SMILES): O=S1(=O)N=C(Nc2ccccc2Br)Nc2c(O)ccc(Cl)c21
- IC50 [1]: 0.48 µM

Structure (SMILES): O=S1(=O)NC(Nc2ccccc2-c2ccccc2)=Nc2c(O)cc(Cl)cc21
- IC50 [1]: 0.23 µM

Structure (SMILES): O=C(O)c1ccccc1NC1=Nc2c(O)cc(Cl)cc2S(=O)(=O)N1
- IC50 [1]: > 30 µM

Structure (SMILES): O=S1(=O)NC(Nc2ccccc2Br)=Nc2c(O)cc(Cl)cc21
- IC50 [1]: 0.064 µM
- IC50 [2]: 13 µM
- IC50 [4]: 0.4 µM
- solubility [5]: 31 µM (≈ 12.5 µg/mL)

Structure (SMILES): O=[N+]([O-])c1cc(O)c2c(c1)S(=O)(=O)N=C(Nc1ccccc1Cl)N2
- IC50 (Cytochrome P450 2C9): 0.6 µM
- IC50 [1]: 0.081 µM
- Vd [19]: 0.53 L/kg
- bioavailability [20]: 5%
- clearance [21]: 23 mL/min/kg
- IC50 (Cytochrome P450 2D6): > 25 µM
- IC50 (Cytochrome P450 3A4): > 25 µM
- half-life [22]: 2 h
- IC50 [2]: 12 µM
- Ratio IC50 [3]: < 100
- IC50 [4]: 1.1 µM
- IC50 (Cytochrome P450 1A2): > 25 µM
- solubility [5]: 188 µM (≈ 69.3 µg/mL)

Structure (SMILES): O=S1(=O)N=C(Nc2ccccc2)Nc2c(O)cc(Cl)cc21
- IC50 [1]: 2.4 µM

Structure (SMILES): O=S1(=O)N=C(Nc2cc(F)ccc2Br)Nc2c(O)cc(Cl)cc21
- IC50 [1]: 3.9 µM

Structure (SMILES): O=S1(=O)NC(NCc2ccccc2Cl)=Nc2c(O)cc(Cl)cc21
- IC50 [1]: > 30 µM

Structure (SMILES): Cc1ccccc1NC1=NS(=O)(=O)c2cc(Cl)cc(O)c2N1
- IC50 [1]: 0.39 µM

Structure (SMILES): O=S1(=O)N=C(Nc2cccc(Br)c2)Nc2c(O)cc(Cl)cc21
- IC50 [1]: 6.1 µM

Structure (SMILES): O=S1(=O)NC(Nc2cccc(F)c2Cl)=Nc2c(O)cc(Cl)cc21
- IC50 [1]: 0.064 µM
- IC50 [2]: 13 µM
- IC50 [4]: 0.46 µM
- solubility [5]: 160 µM (≈ 60.2 µg/mL)

Further lines, results first:

- IC50 [1]: 1.6 µM
Structure (SMILES): O=S1(=O)NC(Nc2c(F)cccc2Br)=Nc2c(O)cc(Cl)cc21

- IC50 [1]: 0.36 µM
Structure (SMILES): O=S1(=O)NC(Nc2ccccc2Br)=Nc2c(O)cc(F)cc21

- IC50 [1]: 0.054 µM
- IC50 [2]: 20 µM
- Ratio IC50 [3]: < 100
- IC50 [4]: 0.32 µM
- solubility [5]: < 1 µM
Structure (SMILES): O=S1(=O)N=C(Nc2ccccc2Oc2ccccc2)Nc2c(O)cc(Cl)cc21

- Ratio IC50 [3]: < 100
Structure (SMILES): O=S1(=O)N=C(Nc2cccc(F)c2Cl)Nc2c(O)cc(Cl)cc21

- IC50 [1]: 5.1 µM
Structure (SMILES): O=S1(=O)NC(Nc2ccc(Br)cc2)=Nc2c(O)cc(Cl)cc21

- IC50 [1]: 0.93 µM
Structure (SMILES): O=S1(=O)NC(Nc2ccccc2OC(F)(F)F)=Nc2c(O)cc(Cl)cc21

- IC50 [1]: 0.25 µM
Structure (SMILES): COc1ccccc1NC1=Nc2c(O)cc(Cl)cc2S(=O)(=O)N1

- IC50 [1]: 20 µM
Structure (SMILES): O=S1(=O)N=C(NC2CCCC2)Nc2c(O)cc(Cl)cc21

- IC50 [1]: 5.2 µM
Structure (SMILES): O=S1(=O)N=C(Nc2ccccc2Cl)Nc2c(O)cccc21

- IC50 [1]: 3 µM
Structure (SMILES): O=S1(=O)N=C(Nc2ccccc2Br)Nc2c(O)ccc(F)c21

- IC50 [1]: 0.28 µM
Structure (SMILES): Cc1cc(O)c2c(c1)S(=O)(=O)N=C(Nc1ccccc1Br)N2
